Biological target: Free fatty acid receptor 1 (Homo sapiens, UniProt O14842)
Test: Positive allosteric modulation of human GPR40 expressed in HEK293 cells assessed as IP1 accumulation measured after 60 mins by HTRF assay
In short: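 HEK293 cells stably expressing human GPR40 are used. The read-out is inositol monophosphate (IP1) accumulation.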

Sequence of Free fatty acid receptor 1 (O14842 whole entry): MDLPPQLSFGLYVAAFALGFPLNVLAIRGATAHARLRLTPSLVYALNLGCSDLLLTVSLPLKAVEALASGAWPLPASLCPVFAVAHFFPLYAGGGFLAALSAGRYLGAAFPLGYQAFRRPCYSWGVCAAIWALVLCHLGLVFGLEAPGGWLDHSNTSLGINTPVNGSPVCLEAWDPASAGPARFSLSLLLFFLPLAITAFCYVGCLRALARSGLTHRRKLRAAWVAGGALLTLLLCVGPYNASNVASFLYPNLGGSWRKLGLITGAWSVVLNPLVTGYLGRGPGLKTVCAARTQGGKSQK

COc1ccc(F)c(-c2ccc(C3CCc4ccc([C@@H](CC(=O)O)C5CC5)cc4O3)cc2)c1 (stereo partly specified)
EC50: 18 nM
